Experimental data: the array DNA melting data of Ke et al. (doi:10.1101/2024.01.08.574731)

What was measured:
[1] = melting temperature; fluorescence melt of hairpins on a sequencing array, two-state fit, raised by 9.35 °C to match UV melts; conditions: sodium 0.088 M
Summary of the method: (§1)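 Melting temperature and folding enthalpy were obtained by bootstrapped two-state fitting. Fits used Cy3 fluorescence of library hairpins with annealed Cy3 and quencher oligos on a sequenced MiSeq flow cell, imaged in 50 mM Na-HEPES pH 8.0, 25 mM NaCl in 2.5 °C steps up to 60 °C and normalised to pre-quench Cy3 and control constructs. Four replicates were combined by inverse-variance weighting, and fitted temperatures were raised by 9.35 °C to match UV melts.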

[2] = folding enthalpy; higher = less favourable; fluorescence melt of hairpins on a sequencing array, two-state fit; conditions: sodium 0.088 M
Summary of the method: as §1

GACGGCGAAAGCCCTGTC ((((((....)))..)))
Tm [1]: 38.6 °C | folding enthalpy [2]: -13.6 kcal/mol

GATCACATTGGTGATC ((((((....))))))
Tm [1]: 56.7 °C | folding enthalpy [2]: -40.1 kcal/mol

GCGTCGTTACGC ((((....))))
Tm [1]: 52.6 °C | folding enthalpy [2]: -21.8 kcal/mol

GTTCTCCGAAAGGACAAC (((.(((....))).)))
Tm [1]: 30 °C | folding enthalpy [2]: -15.6 kcal/mol

GCCCTCTCGAAAGAGGGC (((..(((....))))))
Tm [1]: 68.1 °C | folding enthalpy [2]: -40.5 kcal/mol

GATCTCACTTGAGATC ((((((....))))))
Tm [1]: 54.1 °C | folding enthalpy [2]: -39 kcal/mol

GTGAGCGAAAGCTTGCAC ((((((....)))..)))
Tm [1]: 51.4 °C | folding enthalpy [2]: -7.82 kcal/mol

GAATCGCGAAAGCGCTTC (((.(((....))).)))
Tm [1]: 43.2 °C | folding enthalpy [2]: -18.1 kcal/mol

GAGCCCCGAAAGGGACTC (((.(((....))).)))
Tm [1]: 58.6 °C | folding enthalpy [2]: -35.2 kcal/mol

GCAATGCGAAAGCCGTGC (((..((....))..)))
Tm [1]: 35.4 °C | folding enthalpy [2]: -20.4 kcal/mol

GTTTCGCGAAAGCGGAAC (((.(((....))).)))
Tm [1]: 59.2 °C | folding enthalpy [2]: -23.4 kcal/mol

GTATCCGAAAGGAGTTAC ((((((....)))..)))
Tm [1]: 25.3 °C | folding enthalpy [2]: -14.9 kcal/mol

GGCAAGGGAAACTTTGCC (((((.(....).)))))
Tm [1]: 50.1 °C | folding enthalpy [2]: -37.7 kcal/mol

GTTGAGGGAAACCTTAAC (((.(((....))).)))
Tm [1]: 37 °C | folding enthalpy [2]: -31.4 kcal/mol

GATCTTGAGGAAGATC ((((((....))))))
Tm [1]: 36.8 °C | folding enthalpy [2]: -24.9 kcal/mol

GTTAAGGGAAACCTTGAC ((.((((....)))).))
Tm [1]: 37.4 °C | folding enthalpy [2]: -29.3 kcal/mol

GCAGTGCGAAAGCGCGGC ((.(.((....)).).))
Tm [1]: 66.7 °C | folding enthalpy [2]: -31 kcal/mol

GAGTGCGAAAGCACGCTC ((((((....)))..)))
Tm [1]: 66.7 °C | folding enthalpy [2]: -10.9 kcal/mol

GGTAGGCGAAAGCCGACC (((.(((....))).)))
Tm [1]: 65.4 °C | folding enthalpy [2]: -18.6 kcal/mol

GATCTGCGAACAGATC ((((((....))))))
Tm [1]: 49.4 °C | folding enthalpy [2]: -33.5 kcal/mol

GTGCATGGAAACATGTAC ((.((((....)))).))
Tm [1]: 48.7 °C | folding enthalpy [2]: -31.7 kcal/mol

GATCAATTGATTGATC ((((((....))))))
Tm [1]: 47.2 °C | folding enthalpy [2]: -36.5 kcal/mol

GATCGCTAGGGCGATC ((((((....))))))
Tm [1]: 68.2 °C | folding enthalpy [2]: -34.8 kcal/mol

GTTACCGGAAACGGTGAC ((.((((....)))).))
Tm [1]: 51.2 °C | folding enthalpy [2]: -30.4 kcal/mol

GATCCTTAAGAGGATC ((((((....))))))
Tm [1]: 50.9 °C | folding enthalpy [2]: -38.1 kcal/mol

GGCGATCGAAAGATGCC (((.(((....))))))
Tm [1]: 55 °C | folding enthalpy [2]: -37.8 kcal/mol

GAACACGAAAGTGCTTTC ((((((....)))..)))
Tm [1]: 27.8 °C | folding enthalpy [2]: -13 kcal/mol

GATCTGGTTTCAGATC ((((((....))))))
Tm [1]: 51.1 °C | folding enthalpy [2]: -35.9 kcal/mol

GGCAGGAAACTGCC (((((....)))))
Tm [1]: 65.6 °C | folding enthalpy [2]: -31.6 kcal/mol

GCTTGTGGAAACGCAAGC (((((.(....).)))))
Tm [1]: 55.6 °C | folding enthalpy [2]: -39.5 kcal/mol

GAGTGCCCGAAAGGGCTC (((..(((....))))))
Tm [1]: 35.5 °C | folding enthalpy [2]: -6.67 kcal/mol

CGTATCGGAAACGAGACG (((.(((....))).)))
Tm [1]: 53.3 °C | folding enthalpy [2]: -35.2 kcal/mol

GTCCCATCGAAAGATGAC (((..(((....))))))
Tm [1]: 25.9 °C | folding enthalpy [2]: -12 kcal/mol

GATCCTAAAAGGATC ((((((...))))))
Tm [1]: 54.3 °C | folding enthalpy [2]: -36.3 kcal/mol

GCCTTCGAAAGAATGGGC ((((((....)))..)))
Tm [1]: 42.5 °C | folding enthalpy [2]: -28.1 kcal/mol

GACTGTACGAAAGTAGTC (((..(((....))))))
Tm [1]: 36.9 °C | folding enthalpy [2]: -28.8 kcal/mol

GATCAGAGCTCTGATC ((((((....))))))
Tm [1]: 54.1 °C | folding enthalpy [2]: -53 kcal/mol

GCGTCCAAACGC ((((....))))
Tm [1]: 51.4 °C | folding enthalpy [2]: -18.8 kcal/mol

GCGTGTCGAAAGACTCGC (((.(((....))).)))
Tm [1]: 63.9 °C | folding enthalpy [2]: -45.2 kcal/mol

GATCCTTAGAAGGATC ((((((....))))))
Tm [1]: 50.2 °C | folding enthalpy [2]: -33.8 kcal/mol

GGATGGGGAAACCCATCC (((((((....)))))))
Tm [1]: 66.4 °C | folding enthalpy [2]: -46.7 kcal/mol

GTATGCGAAAGCATTAC ((((((....))).)))
Tm [1]: 43.4 °C | folding enthalpy [2]: -13.8 kcal/mol

GATGGTGGAAACACCGTC ((.((((....)))).))
Tm [1]: 53.6 °C | folding enthalpy [2]: -23.7 kcal/mol

GATCGGACGACCGATC ((((((....))))))
Tm [1]: 57.3 °C | folding enthalpy [2]: -35.1 kcal/mol

GCTCACGAAAGTGAGAGC ((((((....)))..)))
Tm [1]: 59 °C | folding enthalpy [2]: -13.7 kcal/mol

GTTTGTGGAAACACGAAC (((.(((....))).)))
Tm [1]: 49 °C | folding enthalpy [2]: -36 kcal/mol
